Screening data: PubChem, several laboratories
Rev-erbA mod – modulators of human Rev-erb alpha DNA binding; P20393; Rev-erbα–FITC-DNA binding, fluorescence polarization, 90 min; activity, % at 10 µM; 370,000 compounds, 0.79% hits; AID 1259318;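 active = activity above about 14%, limit read from the data; passing the limit was not always enough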;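 also: 0% = DMSO wells with 35 nM protein and 100% = DMSO wells with 750 nM protein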
Target sequence (P20393 whole entry, looked up): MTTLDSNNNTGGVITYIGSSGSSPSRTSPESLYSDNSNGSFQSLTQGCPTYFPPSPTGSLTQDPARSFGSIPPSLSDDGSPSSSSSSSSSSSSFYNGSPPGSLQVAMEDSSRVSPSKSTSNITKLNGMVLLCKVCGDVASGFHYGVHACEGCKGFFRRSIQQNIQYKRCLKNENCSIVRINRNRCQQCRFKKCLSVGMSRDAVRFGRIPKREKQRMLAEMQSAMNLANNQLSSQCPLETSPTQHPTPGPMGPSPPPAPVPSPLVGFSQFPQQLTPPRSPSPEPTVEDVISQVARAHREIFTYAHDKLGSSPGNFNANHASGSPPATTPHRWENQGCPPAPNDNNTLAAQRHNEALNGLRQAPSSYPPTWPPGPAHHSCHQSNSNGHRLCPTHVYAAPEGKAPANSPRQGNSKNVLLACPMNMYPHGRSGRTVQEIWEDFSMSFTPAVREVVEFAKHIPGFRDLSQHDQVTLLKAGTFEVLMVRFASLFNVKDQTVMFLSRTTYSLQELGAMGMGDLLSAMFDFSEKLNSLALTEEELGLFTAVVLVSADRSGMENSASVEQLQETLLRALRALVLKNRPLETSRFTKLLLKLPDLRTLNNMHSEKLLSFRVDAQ
MC4R antagonist – human MC4R antagonism in cAMP assay; AID 540295; inhibition, % at 6.5 µM; 360,000 compounds, 0.48% hits; MC4R-expressing cells, MTII-stimulated cAMP, LANCE TR-FRET; P32245;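 active = inhibition above its plate's cutoff, the mean of tested wells on that plate plus 3 SD, cut at about 29% in these data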;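 also: 0% = Melanotan II alone and 100% = Melanotan II plus saturating MCL0020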
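system = U2OS cells with stable human MC4R expression | also added = Melanotan II challenge after compound preincubation | dosing = one concentration, 6.5 µM nominal | incubation = compound 30 min, challenge 1 h, detection 1 h | measured by = TR-FRET with Eu-cAMP and labeled anti-cAMP, 671 nm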
NR2E3 ag-1 – NR2E3 (human) agonism; 320,000 compounds, 0.12% hits; AID 2300; GST-NR2E3/biotin-RetCOR TR-FRET, 1536-well; Q9Y5X4; inhibition of corepressor binding, % at 4.78 µM;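 active = percent inhibition above the cutoff of mean plus 3 SD of all tested compounds, set per screening campaign, cut at about 20% in these data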;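 also: 0% = DMSO wells and 100% = biotin wells as full block of FRET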
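Assay system: NR2E3–RetCOR corepressor complex. Quantity: 1.35 nM GST-NR2E3. Buffer or medium: pH 7.5 Tris-based buffer. Reagent: biotinylated RetCOR corepressor at 7 nM final. Schedule: 5 h at 4 °C. Detection: TR-FRET, emission read at 617 and 671 nm. Replicates: one well per compound, singlicate testing.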
NR2E3 ag-2 – agonists of human NR2E3 nuclear receptor; Q9Y5X4; CHO-S Gal4-NCOR/VP16-NR2E3 two-hybrid, luciferase; inhibition of corepressor binding, % at 3.98 µM; 360,000 compounds, 0.35% hits; AID 602229;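 active = inhibition above the mean of all tested compounds plus 3 SD, cut at about 70% in these data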;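 also: 0% = DMSO with NR2E3 transfected cells and 100% = cells lacking NR2E3 construct; higher means lower luciferase signal from less NR2E3 corepressor binding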
PG9 binder – small molecules binding HIV-1 gp120 antibody PG9 | TR-FRET gp120-PG9 antibody binding | inhibition, % at 6.7 µM | 360,000 compounds, 0.43% hits; in the data active = inhibition above about 8.5%
MC4R ag barr – agonists of human melanocortin 4 receptor (MC4R) beta-arrestin. P32245. U2OS MC4R beta-arrestin complementation, luminescence; percent of melanotan II response, DMSO zero. activation, % at 8.9 µM. 360,000 compounds, 0.98% hits. AID 540308;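 active = activation above a per-plate cutoff, the mean activation of sample wells on that plate plus 3 SD, cut at about 8% in these data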
* marks the source's active call; other numbers are inactive results. Sampled rows, rich in hits. Any-hit rate of the full collection: about 2.7%.

How did Cc1cc(C)n(-c2ccc(C(=O)OCC(=O)NC(c3ccccc3)c3ccccc3)cc2)n1 do in these assays?
Rev-erbA mod: 6; MC4R antagonist: 20; NR2E3 ag-1: 2; NR2E3 ag-2: 9; PG9 binder: 0; MC4R ag barr: 9.3*

What do the screens show for `Clc1cc(Cl)cc(Nc2ncnc(-n3cccc3)n2)c1`?
Rev-erbA mod: 0; MC4R antagonist: 11; NR2E3 ag-1: 3; NR2E3 ag-2: -9; PG9 binder: -2; MC4R ag barr: 9.0*

What do the screens show for `c1ccc(NN=C2c3ccccc3-c3ccccc32)cc1`?
Rev-erbA mod: 5; MC4R antagonist: 4; NR2E3 ag-2: -42; PG9 binder: -1; MC4R ag barr: 0

What do the screens show for `O=c1c2c(-c3ccccc3)csc2nc2c3ccccc3c(NCCN3CCOCC3)nn12`?
Rev-erbA mod: 3; MC4R antagonist: -5; NR2E3 ag-2: 15; PG9 binder: 1; MC4R ag barr: 9.3*

What do the screens show for `O=C1NC(c2ccccc2)=C(c2nc3ccccc3s2)C(c2ccc(O)cc2)N1` (centres undefined)?
MC4R antagonist: 18; NR2E3 ag-1: 2; NR2E3 ag-2: 0; MC4R ag barr: 63*

What do the screens show for `COc1ccc2nc(N3C(=O)C(O)=C(C(=O)c4ccco4)C3c3ccc(OC)c(OC)c3)sc2c1` (centres undefined)?
Rev-erbA mod: -3; MC4R antagonist: 16; NR2E3 ag-2: 9; PG9 binder: 0; MC4R ag barr: 0

How did COC(=O)Nc1nc(-c2cc(Cl)ccc2Cl)cs1 do in these assays?
Rev-erbA mod: -2; MC4R antagonist: 6; NR2E3 ag-1: 2; NR2E3 ag-2: -1; PG9 binder: -2; MC4R ag barr: 10*

How did N#CCC(=O)N/N=C/c1cn(Cc2ccc(Cl)cc2Cl)c2ccccc12 do in these assays?
Rev-erbA mod: -3; MC4R antagonist: 1; NR2E3 ag-1: -1; NR2E3 ag-2: 8; PG9 binder: -2; MC4R ag barr: 17*

What do the screens show for `CCOc1ccc2c(c1)nc(SCC(=O)c1cccs1)n2C`?
Rev-erbA mod: 0; MC4R antagonist: 12; NR2E3 ag-1: -2; NR2E3 ag-2: -19; PG9 binder: -3; MC4R ag barr: -2

Results for C[C@@H]1CCCCO[C@H](CN(C)C(=O)Nc2ccc(F)cc2)[C@@H](C)CN([C@H](C)CO)C(=O)c2cc(N(C)C)ccc2O1 ?
Rev-erbA mod: -4; MC4R antagonist: 11; NR2E3 ag-2: -7; PG9 binder: 2; MC4R ag barr: 1

What do the screens show for `COCCCNC(=S)N1CCN(c2nc(-c3ccccc3)cs2)CC1`?
Rev-erbA mod: 5; MC4R antagonist: 7; NR2E3 ag-1: 3; NR2E3 ag-2: -1; PG9 binder: -3; MC4R ag barr: 0

Results for O=C(CNC(=O)Cc1ccccc1)N=Nc1c(O)n(Cc2ccc3c(c2)OCO3)c2ccccc12 ?
Rev-erbA mod: -2; MC4R antagonist: 21; NR2E3 ag-2: 0; PG9 binder: -2; MC4R ag barr: 0

Results for O=C(CCN1C(=O)/C(=C/c2ccccc2)SC1=S)NNC(=O)c1cccnc1 ?
Rev-erbA mod: -2; MC4R antagonist: -3; NR2E3 ag-1: 0; NR2E3 ag-2: 11; PG9 binder: 0; MC4R ag barr: 8.8*

How did CCC(=O)Nc1ccc(NC(=O)CSc2nc3cc4c(cc3cc2C)CCC4)cc1 do in these assays?
Rev-erbA mod: 16; MC4R antagonist: 1; NR2E3 ag-1: 3; NR2E3 ag-2: -29; PG9 binder: 1; MC4R ag barr: 9.4*

Results for O=C(NCc1cccnc1)c1ccc(S(=O)(=O)N2CCCCC2)cc1 ?
Rev-erbA mod: 4; MC4R antagonist: 10; NR2E3 ag-1: 4; NR2E3 ag-2: 3; PG9 binder: -1; MC4R ag barr: 0

What do the screens show for `Cc1cccc(-n2c(CCc3ccccc3)nnc2SCC(=O)c2ccccc2)c1`?
Rev-erbA mod: 2; MC4R antagonist: 7; NR2E3 ag-1: -1; NR2E3 ag-2: -30; PG9 binder: 0; MC4R ag barr: 8.3*

How did N#CC(=Cc1ccc(-c2ccccc2)cc1)C(=O)c1ccccc1 do in these assays?
Rev-erbA mod: 2; NR2E3 ag-2: -13; PG9 binder: -1

What do the screens show for `CC(C)[C@H](NC(=O)c1c(F)cccc1F)C(=O)Nc1cccc(Br)c1`?
Rev-erbA mod: 2; MC4R antagonist: -1; NR2E3 ag-1: -1; NR2E3 ag-2: -4; PG9 binder: -1; MC4R ag barr: 8.6*

Results for CN(C)c1ccc(P(=O)(OCc2ccccc2)C(O)c2ccc(Cl)cc2)cc1 (centres undefined) ?
Rev-erbA mod: -5; MC4R antagonist: 10; NR2E3 ag-1: -5; NR2E3 ag-2: -6; PG9 binder: -3; MC4R ag barr: -1

What do the screens show for `Clc1cccc(-c2ccc(C=Nc3ccc(N4CCOCC4)cc3)o2)c1Cl`?
Rev-erbA mod: -7; MC4R antagonist: 12; NR2E3 ag-2: 7; PG9 binder: -2; MC4R ag barr: -2

Results for c1ccc(Cn2ncc3c(N4CCCCC4)ncnc32)cc1 ?
Rev-erbA mod: -4; MC4R antagonist: 5; NR2E3 ag-1: 1; NR2E3 ag-2: -23; PG9 binder: 2; MC4R ag barr: -1

Results for COc1cc(CNCCc2ccccc2)cc(Br)c1OCC(=O)Nc1ccccc1C ?
Rev-erbA mod: 5; MC4R antagonist: -3; NR2E3 ag-1: 1; NR2E3 ag-2: 27; PG9 binder: -3; MC4R ag barr: 8.6*

What do the screens show for `O=C(Nc1ccc(OC(=O)c2ccccc2)c(-c2nc3ccccc3s2)c1)c1ccccc1`?
Rev-erbA mod: 18; MC4R antagonist: 0; NR2E3 ag-1: 0; NR2E3 ag-2: -27; PG9 binder: -3; MC4R ag barr: -1

How did CC1CCN(CCNC(=O)c2ccc3c(=O)n(Cc4ccc(Cl)cc4)c(=S)[nH]c3c2)CC1 do in these assays?
MC4R antagonist: 13; NR2E3 ag-1: 0; NR2E3 ag-2: 18; MC4R ag barr: 9.9*

How did CC1=CC(=O)C(C2CCCCC2)=C/C1=N\OS(=O)(=O)c1ccccc1 do in these assays?
Rev-erbA mod: -7

What do the screens show for `CC1CCC2(CC1)OCC1(CCC3(COC4(CCC(C)CC4)OC3)C1=O)CO2` (centres undefined)?
Rev-erbA mod: -6; MC4R antagonist: 1; NR2E3 ag-1: 1; NR2E3 ag-2: 2; PG9 binder: 0; MC4R ag barr: 9.2*

Results for COc1ccc(N=C2SC(CC(=O)Nc3ccccc3)C(=O)N2Cc2ccco2)cc1 (centres undefined) ?
Rev-erbA mod: 1; MC4R antagonist: -5; NR2E3 ag-1: 2; NR2E3 ag-2: 28; PG9 binder: 0; MC4R ag barr: 8.3*
